According to ChEMBL document CHEMBL1136371, “The design of 8,8-dimethyl[1,6]naphthyridines as potential anticonvulsant agents” (Bioorg Med Chem Lett, 2003):

Tests used:
[1] = Plasma clearance was determined; assay type: ADME, organism-based; settings: rat
[2] = Oral bioavailability at the dose of 2 mg/kg in rat; assay type: ADME, organism-based; settings: in vivo
Outline: (§1)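 Rat pharmacokinetics after iv and po administration. Oral bioavailability (Fpo) was measured with oral dosing at 2 mg/kg, and blood clearance (CLb) in mL/min/kg.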

Rattus norvegicus [3] = species on record: Rattus norvegicus; experiment: Compound tested for its ability to protect rat from hindlimb tonic seizures following a shock by using ALLFITrd quo; assay type: functional
Outline: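 Rat supraMES model. Oral doses of 1, 10 and 30 mg/kg. At 4 h post-dose, a single corneal-electrode shock of 180 mA lasting 0.3 s was given. Protection from hindlimb tonic seizures was scored against control, and ED50 was derived by ALLFIT fitting.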

Rattus norvegicus [4] = experiment: Anticonvulsant activity by using rat MEST test at 2 mg/kg p.o. 2 hr post-dose; assay type: functional; settings: route oral
Outline: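 Rat maximal electroshock seizure threshold (MEST) test. Oral dosing at 2 mg/kg, doses as free base; reference anticonvulsant given at 2.5 mg/kg p.o. Seizure threshold read 2 h post-dose as % increase versus vehicle-treated controls. Significance by Litchfield–Wilcoxon analysis.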

Rattus norvegicus [5] = species on record: Rattus norvegicus; experiment: Binding affinity at [3H]SB-204269 binding site expressed as pKi; assay type: functional
Outline: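 Radioligand binding with [3H]SB-204269, reported as pKi. All determinations run in triplicate.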

[6] = Oral bioavailability; assay type: ADME, organism-based; settings: rat, in vivo; outline: as §1
[7] = Oral bioavailability in rat; assay type: ADME, organism-based; settings: in vivo; outline: as §1

Row | Log Ki (Rattus norvegicus [5]) | SMILES | Increase (Rattus norvegicus [4]) [%] | other results
1 | -8.7 | COc1ccc(C(=O)Nc2cnc3c(c2)CNCC3(C)C)cc1C(F)(F)F | 260 | clearance [1]: 30 mL/min/kg; bioavailability [2]: > 50%; ED50 (Rattus norvegicus [3]): 3.9 mg/kg
2 | -8.8 | COc1ccc(C(=O)Nc2cnc3c(c2)CN(C)CC3(C)C)cc1C(F)(F)F | 570 | bioavailability [6]: 20%
3 | -8.1 | COc1ccc(C(=O)Nc2cnc3c(c2)CNCC3(C)C)cc1Cl | 260 | –
4 | – | CC(=O)c1ccc2c(c1)[C@H](NC(=O)c1ccc(F)cc1)[C@@H](O)C(C)(C)O2 [CARABERSAT] | 120 | ED50 (Rattus norvegicus [3]): 6.3 mg/kg
5 | -8.5 | CCOc1ccc(C(=O)Nc2cnc3c(c2)CN(C)CC3(C)C)cc1C(F)(F)F | 310 | –
6 | -8.7 | COc1ccc(C(=O)Nc2cnc3c(c2)CNCC3(C)C)cc1Br | 260 | –
7 | -8.6 | COc1ccc(C(=O)Nc2cnc3c(c2)CN(C)CC3(C)C)cc1Br | 210 | –
8 | -8.6 | CCOc1ccc(C(=O)Nc2cnc3c(c2)CNCC3(C)C)cc1C(F)(F)F | 80 | –
9 | -8.5 | COc1ccc(C(=O)Nc2cnc3c(c2)CN(C)CC3(C)C)cc1Cl | 380 | –
10 | -7.3 | COc1ccc(C(=O)Nc2cnc3c(c2)CN(C)CC3(C)C)cc1C#N | 110 | –
11 | -8.4 | CC(C)Oc1ccc(C(=O)Nc2cnc3c(c2)CNCC3(C)C)cc1C(F)(F)F | 15 | –
12 | -8.9 | COc1ccc(C(=O)Nc2ccc3c(c2)CN(C)CC3)cc1C(F)(F)F | – | bioavailability [7]: 2%
13 | -7.3 | COc1ccc(C(=O)Nc2cnc3c(c2)CN(C)CC3(C)C)cc1F | – | –
14 | -7.2 | COc1ccc(C(=O)Nc2cnc3c(c2)CNCC3(C)C)cc1F | – | –

Row | SMILES | Log Ki (Rattus norvegicus [5]) | Increase (Rattus norvegicus [4]) [%] | other results
15 | CN1Cc2cc(NC(=O)c3ccccc3)cnc2C(C)(C)C1 | -6.2 | 3 | –
